The results in this text go back to ChEMBL document CHEMBL1138494, “Human glucagon receptor antagonists with thiazole cores. A novel series with superior pharmacokinetic properties” (J Med Chem, 2009).

Calls of active or inactive are those of the source. The calls are words filed in the database; no cut-off is given here.

Data set [1] concerns the target T1, Glucagon receptor (Homo sapiens, UniProt P47871). Kind of data set: Displacement of [125I]porcine glucagon from human recombinant glucagon receptor expressed in BHK cells by scintillation proximity assay. In kind it is cell-based. For orientation: Displacement assays read how much labelled ligand stays bound in the presence of the test substance.
A short description of data set [2]: Cmax in fasted Sprague-Dawley rat at 1.62 mg/kg, iv and 3.25 mg/kg, po by HTLC-MS/MS analysis. In kind it is ADME, organism-based. The note with it: in vivo. Put shortly: (§1)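 Rats were dosed intravenously and perorally in separate arms, and plasma concentration-time profiles were obtained. Half-life was taken from the iv arm. Clearance, oral bioavailability, Cmax and Tmax were derived from the profiles.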

The nature of data set [3]: Tmax in fasted Sprague-Dawley rat at 1.62 mg/kg, iv and 3.25 mg/kg, po by HTLC-MS/MS analysis. The class given is ADME, organism-based. The note with it: in vivo. In outline:
(§2)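 Plasma concentration–time profiles were recorded after separate intravenous and peroral dosing at the per-compound doses listed. T_max is reported in min alongside C_max (ng/mL), intravenous half-life and clearance ((mL/min)/kg).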

Data set [4] in a line: Half life in fasted Sprague-Dawley rat plasma at 1.62 mg/kg, iv by HTLC-MS/MS analysis. In kind it is ADME, organism-based. Also noted: dose 1.62 mg/kg, route intravenous. In outline: as §1
Data set [5] concerns the target T2, Gastric inhibitory polypeptide receptor (Homo sapiens, UniProt P48546).
T2 sequence (P48546 whole entry): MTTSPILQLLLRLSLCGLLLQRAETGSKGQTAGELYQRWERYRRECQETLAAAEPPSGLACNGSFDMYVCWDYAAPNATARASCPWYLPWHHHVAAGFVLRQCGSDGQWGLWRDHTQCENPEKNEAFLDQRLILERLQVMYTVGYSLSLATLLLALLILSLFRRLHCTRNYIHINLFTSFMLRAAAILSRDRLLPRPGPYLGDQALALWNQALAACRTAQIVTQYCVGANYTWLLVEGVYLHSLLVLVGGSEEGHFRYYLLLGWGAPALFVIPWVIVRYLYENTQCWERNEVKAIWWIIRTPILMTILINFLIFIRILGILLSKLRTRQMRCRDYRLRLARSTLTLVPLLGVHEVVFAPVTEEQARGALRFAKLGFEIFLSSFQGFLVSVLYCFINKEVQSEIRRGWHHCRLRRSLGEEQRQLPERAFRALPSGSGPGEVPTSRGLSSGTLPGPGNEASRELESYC
Kind of data set: Displacement of [125I]porcine GIP from human recombinant GIPR receptor expressed in BHK cells by scintillation proximity assay. The class given is cell-based.

The target of data set [6] is T2, Gastric inhibitory polypeptide receptor. Briefly: Binding affinity to human recombinant GIPR expressed in BHK cells by membrane filter assay. In kind it is cell-based.
The species named for data set [7] is Homo sapiens. Briefly: Selectivity ratio of IC50 for human recombinant glucagon receptor to IC50 for human recombinant GIPR. In outline:
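Competition binding of compounds to recombinant human glucagon and GIP receptors on BHK cell membranes, run in parallel as a scintillation proximity assay and, for selected compounds, as a membrane filtration assay.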

The target of data set [8] is T1, Glucagon receptor. Briefly: Binding affinity to human recombinant glucagon receptor expressed in BHK cells by membrane filter assay. The class given is cell-based.
The nature of data set [9]: Binding affinity to glucagon receptor in monkey liver membrane by membrane filter assay. The class given is cell membranes, Macaca mulatta.
The species named for data set [10] is Homo sapiens. Briefly: Selectivity for human recombinant glucagon receptor over human GLP1R.
The nature of data set [11]: Oral bioavailability in fasted Sprague-Dawley rat at 3.25 mg/kg by HTLC-MS/MS analysis. The class given is ADME, organism-based. The note with it: in vivo. In outline:
(§3)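 Separate intravenous and peroral dosing arms per compound, with plasma concentration followed against time. Oral bioavailability (F_po) is reported per compound together with the intravenous half-life and clearance. The dose used for each arm is listed per compound.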

The nature of data set [12]: Clearance in fasted Sprague-Dawley rat at 1.62 mg/kg, iv and 3.25 mg/kg, po by HTLC-MS/MS analysis. The class given is ADME, organism-based. The note with it: in vivo. Put shortly:
as §1

Data set [13] is described as follows: Cmax in fasted Sprague-Dawley rat at 1.66mg/kg, iv and 3 mg/kg, po. The class given is ADME, organism-based. Also noted: dose 3 mg/kg, route oral. The note with it: in vivo. In outline: as §1
Data set [14] is described as follows: Tmax in fasted Sprague-Dawley rat at 1.6mg/kg, iv and 3 mg/kg, po. The class given is ADME, organism-based. Also noted: dose 3 mg/kg, route oral. The note with it: in vivo. Put shortly:
as §2

The nature of data set [15]: Clearance in fasted Sprague-Dawley rat at 1.66 mg/kg, iv and 3 mg/kg, po. The note with it: in vivo. The class given is ADME, organism-based. Put shortly:
as §1

A short description of data set [16]: Oral bioavailability in fasted Sprague-Dawley rat at 3 mg/kg by HTLC-MS/MS analysis. In kind it is ADME, organism-based. The note with it: in vivo. In outline: as §3
Data set [17] can be described thus: Half life in fasted Sprague-Dawley rat plasma at 1.66 mg/kg, iv by HTLC-MS/MS analysis. In kind it is ADME, organism-based. Also noted: dose 1.66 mg/kg, route intravenous. Put shortly: as §1
The nature of data set [18]: Clearance in fasted Sprague-Dawley rat at 1.66 mg/kg, iv and 3.34 mg/kg, po by HTLC-MS/MS analysis. The note with it: in vivo. In kind it is ADME, organism-based. In outline: as §1
Data set [19] in a line: Tmax in fasted Sprague-Dawley rat at 1.66 mg/kg, iv and 3.34 mg/kg, po by HTLC-MS/MS analysis. The class given is ADME, organism-based. The note with it: in vivo. In outline:
as §2

A short description of data set [20]: Oral bioavailability in fasted Sprague-Dawley rat at 3.34 mg/kg by HTLC-MS/MS analysis. In kind it is ADME, organism-based. The note with it: in vivo. Put shortly: as §3
The target in data set [21] is Glucagon receptor (Rattus norvegicus, UniProt P30082). Kind of data set: Binding affinity to glucagon receptor in rat liver membrane by membrane filter assay. In kind it is cell membranes.
Sequence of Glucagon receptor (Rattus norvegicus, UniProt P30082) (P30082 whole entry): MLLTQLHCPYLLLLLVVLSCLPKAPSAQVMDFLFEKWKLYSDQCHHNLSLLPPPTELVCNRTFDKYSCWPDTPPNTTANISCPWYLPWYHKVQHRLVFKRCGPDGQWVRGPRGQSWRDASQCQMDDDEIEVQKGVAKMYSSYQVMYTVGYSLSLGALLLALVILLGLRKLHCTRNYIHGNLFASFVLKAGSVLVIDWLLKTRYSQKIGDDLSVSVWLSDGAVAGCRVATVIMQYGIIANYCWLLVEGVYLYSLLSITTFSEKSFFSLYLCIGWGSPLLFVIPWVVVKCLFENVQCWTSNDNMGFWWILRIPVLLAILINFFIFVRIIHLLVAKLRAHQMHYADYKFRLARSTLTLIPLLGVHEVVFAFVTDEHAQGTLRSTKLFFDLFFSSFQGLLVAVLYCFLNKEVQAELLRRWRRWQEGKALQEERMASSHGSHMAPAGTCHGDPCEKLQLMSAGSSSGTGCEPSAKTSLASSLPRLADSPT
For data set [22], the system named is Hepatocyte. Kind of data set: Inhibition of glucagon-stimulated glucose production in human primary hepatocytes preincubated for 10 mins before glucagon addition by NADH-linked hexokinase assay. In kind it is functional, cell-based. In outline: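 Cultured primary human hepatocytes were preincubated with compound for 10 min, then glycogenolysis was induced with 5 nM glucagon for 60 min. Glucose in the medium was measured against basal glycogenolysis. Albumin was present in the assay medium. IC50 was calculated from four experiments, mean ± SEM.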

Data set [23] deals with Hepatocyte. Kind of data set: Inhibition of glucagon-stimulated glucose production in rat primary hepatocytes. In kind it is functional, cell-based.
Data set [24] addresses Glucagon receptor (Mus musculus, UniProt Q61606). Kind of data set: Binding affinity to glucagon receptor in mouse liver membrane by membrane filter assay. The class given is cell membranes.
Data set [25] can be described thus: Cmax in fasted Sprague-Dawley rat at 1.66 mg/kg, iv and 3.34 mg/kg, po by HTLC-MS/MS analysis. In kind it is ADME, organism-based. The note with it: in vivo. Put shortly: as §1
Data set [26] in a line: Cmax in fasted Sprague-Dawley rat at 1.1 mg/kg, iv and 2.1 mg/kg, po by HTLC-MS/MS analysis. The class given is ADME, organism-based. The note with it: in vivo. In outline: as §1
Data set [27] in a line: Oral bioavailability in fasted Sprague-Dawley rat at 2.1 mg/kg by HTLC-MS/MS analysis. The class given is ADME, organism-based. The note with it: in vivo. Put shortly:
as §3

Data set [28] is described as follows: Tmax in fasted Sprague-Dawley rat at 1.1 mg/kg, iv and 2.1 mg/kg, po by HTLC-MS/MS analysis. The class given is ADME, organism-based. The note with it: in vivo. In outline: as §2
Data set [29] in a line: Clearance in fasted Sprague-Dawley rat at 1.1 mg/kg, iv and 2.1 mg/kg, po by HTLC-MS/MS analysis. The note with it: in vivo. The class given is ADME, organism-based. In outline: as §1
A short description of data set [30]: Half life in fasted Sprague-Dawley rat plasma at 1.1 mg/kg, iv by HTLC-MS/MS analysis. Also noted: dose 1.1 mg/kg, route intravenous. The class given is ADME, organism-based. In outline:
as §1

T1 sequence (P47871 whole entry): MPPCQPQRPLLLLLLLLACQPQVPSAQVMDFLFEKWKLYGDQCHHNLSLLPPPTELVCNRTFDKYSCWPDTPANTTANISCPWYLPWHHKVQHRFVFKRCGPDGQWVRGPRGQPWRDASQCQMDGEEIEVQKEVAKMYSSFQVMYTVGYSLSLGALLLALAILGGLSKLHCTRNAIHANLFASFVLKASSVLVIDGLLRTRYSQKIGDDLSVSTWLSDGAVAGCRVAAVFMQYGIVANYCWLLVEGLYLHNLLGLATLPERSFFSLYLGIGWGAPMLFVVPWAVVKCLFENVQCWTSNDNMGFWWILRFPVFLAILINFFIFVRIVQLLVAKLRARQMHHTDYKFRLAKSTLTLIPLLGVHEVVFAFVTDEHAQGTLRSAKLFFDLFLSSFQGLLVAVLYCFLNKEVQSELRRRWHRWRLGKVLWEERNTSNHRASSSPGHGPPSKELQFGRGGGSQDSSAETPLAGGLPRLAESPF
Sequence of Glucagon receptor (Mus musculus, UniProt Q61606) (Q61606 whole entry): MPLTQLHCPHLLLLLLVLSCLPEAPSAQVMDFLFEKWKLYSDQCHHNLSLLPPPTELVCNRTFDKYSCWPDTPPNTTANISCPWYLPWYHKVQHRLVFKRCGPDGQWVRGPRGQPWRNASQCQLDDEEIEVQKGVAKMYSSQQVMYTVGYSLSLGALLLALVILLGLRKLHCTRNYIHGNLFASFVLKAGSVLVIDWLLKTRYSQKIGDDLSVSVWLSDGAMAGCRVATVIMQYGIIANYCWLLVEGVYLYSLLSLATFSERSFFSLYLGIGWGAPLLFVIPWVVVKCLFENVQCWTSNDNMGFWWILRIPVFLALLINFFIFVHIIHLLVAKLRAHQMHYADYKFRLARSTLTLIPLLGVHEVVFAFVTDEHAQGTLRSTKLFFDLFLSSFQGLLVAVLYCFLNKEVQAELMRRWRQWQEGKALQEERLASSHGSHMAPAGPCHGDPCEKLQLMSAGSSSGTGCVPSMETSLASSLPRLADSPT

Regarding `O=C(O)CCNC(=O)c1ccc(CN(c2ccc3c(c2)CCCC3)c2nc(-c3ccc(C(F)(F)F)cc3)cs2)cc1`, the IC50 (commonly the concentration that inhibits the measured activity by half) in data set [1] was determined as 77 nM; in [5] it was 564 nM; in data set [6] it was 390 nM; in [8], 48 nM; in data set [9] it was 3 nM. Also, the highest concentration (Cmax) (in general, the highest concentration seen after dosing) in data set [2] turned out to be 615 ng/mL. Also, in data set [3], the Tmax – broadly, the time at which the peak concentration occurs – was 1.5 h. In addition, the half-life (commonly the time in which the quantity being followed falls by half) in data set [4] was 1.23 h. Moreover, the values for the fold change (FC) in data set [7] and in data set [10] were 5 and > 50, respectively. The bioavailability (in general, the share of a dose that reaches the circulation, judged against a reference dose that is usually intravenous) in data set [11] was 27%. The clearance in [12] was 7 mL/min/kg.
`O=C(O)CCNC(=O)c1ccc(N(Cc2ccc3c(c2)Cc2ccccc2-3)c2nc(-c3ccc(OC(F)(F)F)cc3)cs2)cc1` came in with a Cmax in data set [13] of 82 ng/mL. The IC50 in data set [1] amounted to 81 nM; in [5], 732 nM. Also, the time to peak (Tmax) in data set [14] is 1.5 h. In data set [15], this compound had a clearance of 31 mL/min/kg. Further, the fold change (FC) in data set [7] was 5; in [10] it was > 50. In addition, the bioavailability in data set [16] was determined as 13%. The compound further displayed a half-life in [17] of 0.767 h.
In data set [13], `O=C(O)CCNC(=O)c1ccc(N(Cc2ccc3c(c2)Cc2ccccc2-3)c2nc(-c3ccc(C(F)(F)F)cc3)cs2)cc1` had a Cmax of 93 ng/mL. Moreover, the IC50 was determined as 78 nM in [1] and 645 nM in [5]. Also, the Tmax in data set [14] was 1.5 h. The clearance in [15] turned out to be 31 mL/min/kg. Besides, the fold change (FC) in [7] is 5; in data set [10], > 50. Besides, the bioavailability in [16] came out at 13%. The compound further came in with a half-life in data set [17] of 0.667 h.
For the compound `O=C(O)CCNC(=O)c1ccc(CN(c2ccc3c(c2)CCC3)c2nc(-c3ccc(C(F)(F)F)cc3)cs2)cc1`, the IC50 in data set [1] came to 86 nM; in data set [5] it was 1100 nM; in data set [6], 510 nM; in data set [8], 64 nM; in data set [9] it was 81 nM; in data set [21], 5400 nM. In addition, the IC50 is < 20000 nM in [22] and 830 nM in data set [24]. This compound came in with a clearance in data set [18] of 13 mL/min/kg. The Tmax in data set [19] was 1 h. Moreover, the bioavailability in data set [20] was 89%. Further, the values for the fold change (FC) in data set [7] and in data set [10] were 5 and > 50, respectively. The inhibition entry in data set [23] was “inactive”. The half-life in data set [17] was determined as 2.18 h. This compound also had a Cmax in data set [25] of 920 ng/mL.
In the case of `O=C(O)CCNC(=O)c1ccc(CN(c2ccc3c(c2)Cc2ccccc2-3)c2nc(-c3ccc(OC(F)(F)F)cc3)cs2)cc1`, the IC50 was 50 nM in [1]; 488 nM in [5]; 290 nM in data set [6]; 59 nM in data set [8]; 62 nM in data set [9]; 1800 nM in [21]. Further, the half-maximal inhibitory concentration (IC50) in [22] amounted to 700 nM; in data set [24], 218 nM. In [26], this compound showed a Cmax of 471 ng/mL. Also, the bioavailability in [27] was 12%. The results for the fold change (FC) in data set [7] and in data set [10] were 5 and > 50, respectively. Further, the Tmax in data set [28] was 5 h. The inhibition result in data set [23] is “inactive”. Also, the clearance in data set [29] came out at 5 mL/min/kg. In data set [30], the half-life came out at 2.47 h.
